For assay [1], the target named is Epithelial discoidin domain-containing receptor 1 (Homo sapiens, UniProt Q08345). Kind of assay: Inhibition of DDR1 (unknown origin) using fluorescein-poly GAT as substrate measured after 1 hr by LANCE ULTRA kinase assay. A general note: TR-FRET usually uses a lanthanide donor and a delayed reading to cut background.
For assay [2], the system named is HCT-116. Kind of assay: Antiproliferative activity against human HCT-116 cells overexpressing DDR1 assessed as inhibition of cell proliferation at 10 uM measured after 72 hrs by MTT assay relative to control. The class given is functional. The method, boiled down:
(§1)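 Adherent cells seeded at 3000–4000 per well, then given compound at 10 μM in 100 μL medium on day two. After 72 h, MTT added for a further 4–5 h and absorbance read at 570 nm. Percent growth inhibition taken from sample absorbance as a ratio to untreated control.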

The subject of assay [3] is HCT-116. Kind of assay: Antiproliferative activity against human HCT-116 cells overexpressing DDR1 assessed as inhibition of cell proliferation measured after 72 hrs by MTT assay. The class given is functional, cell-based. Particulars: HCT-116, 72 h. In short, it runs like this: (§2)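 Adherent cells seeded at 3000–4000 per well and dosed the next day with a dilution series in 100 μL medium. Exposure 72 h, then MTT incubation 4–5 h and absorbance read at 570 nm. Inhibition expressed as sample/control absorbance ratio; IC50 determined only for compounds giving […] inhibition at 10 μM.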
A general note: Tetrazolium dyes change colour on reduction, which living cells bring about.

Assay [4] has as its system MDA-MB-231. Put plainly: Antiproliferative activity against human MDA-MB-231 cells overexpressing DDR1 assessed as inhibition of cell proliferation at 10 uM measured after 72 hrs by MTT assay relative to control. Format: functional. The method, boiled down: as §1
Assay [5] has as its system MDA-MB-231. Put plainly: Antiproliferative activity against human MDA-MB-231 cells overexpressing DDR1 assessed as inhibition of cell proliferation measured after 72 hrs by MTT assay. The class given is functional, cell-based. Particulars: MDA-MB-231, 72 h. In short, it runs like this:
as §2

Sequence of Epithelial discoidin domain-containing receptor 1 (Q08345 whole entry, the tested form may be a part): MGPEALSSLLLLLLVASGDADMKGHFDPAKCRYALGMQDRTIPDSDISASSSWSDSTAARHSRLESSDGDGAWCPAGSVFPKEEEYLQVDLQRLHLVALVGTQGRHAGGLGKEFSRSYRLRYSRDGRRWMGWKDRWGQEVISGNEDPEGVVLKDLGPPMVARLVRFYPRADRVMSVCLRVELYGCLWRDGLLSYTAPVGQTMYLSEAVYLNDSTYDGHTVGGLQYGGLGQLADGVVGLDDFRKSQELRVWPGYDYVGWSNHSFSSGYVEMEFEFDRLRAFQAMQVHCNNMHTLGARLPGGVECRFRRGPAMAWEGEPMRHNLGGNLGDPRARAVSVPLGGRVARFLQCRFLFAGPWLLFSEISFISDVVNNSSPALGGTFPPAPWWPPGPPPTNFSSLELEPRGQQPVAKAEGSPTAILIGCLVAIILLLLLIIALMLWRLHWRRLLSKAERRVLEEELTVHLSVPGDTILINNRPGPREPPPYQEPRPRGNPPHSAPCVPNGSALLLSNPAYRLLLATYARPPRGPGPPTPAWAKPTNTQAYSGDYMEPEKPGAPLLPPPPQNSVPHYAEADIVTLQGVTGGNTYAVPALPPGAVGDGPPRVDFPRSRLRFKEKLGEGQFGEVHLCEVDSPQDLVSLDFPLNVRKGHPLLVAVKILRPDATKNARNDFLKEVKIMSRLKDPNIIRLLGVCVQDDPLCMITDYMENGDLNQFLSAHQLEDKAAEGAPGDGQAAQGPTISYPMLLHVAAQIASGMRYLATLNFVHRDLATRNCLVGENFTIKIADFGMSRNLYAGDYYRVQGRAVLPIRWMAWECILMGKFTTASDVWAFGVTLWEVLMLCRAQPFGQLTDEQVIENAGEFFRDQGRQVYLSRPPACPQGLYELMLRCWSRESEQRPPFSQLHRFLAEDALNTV

`CN1CCN(Cc2ccc(C(=O)Nc3cccc(Oc4ccc(-c5n[nH]c6ncnc(N)c56)cc4)c3)cc2C(F)(F)F)CC1`: the values for the IC50 in assay [1], in assay [3] and in assay [5] were 0.044 µM, 5.96 µM and 4.29 µM, respectively. Further, the inhibition at 10 µM in assay [2] was found to be 99.8%; in assay [4], 98.2%.
`Cc1ccc(NC(=O)c2ccc(CN3CCCCC3)cc2)cc1Oc1ccc(-c2n[nH]c3ncnc(N)c23)cc1`: the inhibition at 10 µM in assay [2] was determined as 99.6%; in assay [4], 98.7%. For the same molecule, the IC50 in assay [3] turned out to be 2 µM; in assay [5] it was 2.68 µM.
`Cc1ccc(NC(=O)c2ccc(CN3CCN(C)CC3)c(C(F)(F)F)c2)cc1Oc1ccc(-c2n[nH]c3ncnc(N)c23)cc1`: the IC50 amounted to 0.044 µM in assay [1], 4 µM in assay [3] and 3.36 µM in assay [5]. The inhibition at 10 µM was 100% in assay [2] and 97.9% in assay [4].
Regarding `Cc1ccc(NC(=O)c2ccc(CN3CCC(C)CC3)c(C(F)(F)F)c2)cc1Oc1ccc(-c2n[nH]c3ncnc(N)c23)cc1`, the IC50 in assay [1] is 2.81 µM; in assay [5] it was over 10 µM. The inhibition at 10 µM in assay [2] came out at 73.7%; in assay [4], 42.1%.
With `Cc1ccc(NC(=O)c2ccc(CN3CCCC3)c(C(F)(F)F)c2)cc1Oc1ccc(-c2n[nH]c3ncnc(N)c23)cc1`, the IC50 in assay [1] was 1.19 µM; in assay [3], over 10 µM. Moreover, the inhibition at 10 µM in assay [2] is 34.9%; in assay [4], 98.5%.
As to `Cc1ccc(NC(=O)c2ccc(CN3CCN(C)CC3)c(Cl)c2)cc1Oc1ccc(-c2n[nH]c3ncnc(N)c23)cc1`, the inhibition at 10 µM worked out at 99.9% in assay [2] and 99.2% in assay [4]. Further, the 50% inhibitory concentration (IC50) in assay [3] was found to be 2.91 µM; in assay [5] it was 3.83 µM.
Turning to `Cc1ccc(NC(=O)c2ccc(CN3CCN(C)CC3)cc2)cc1Oc1ccc(-c2n[nH]c3ncnc(N)c23)cc1`, the IC50 in assay [1] was 2.69 µM; in assay [3] it was over 10 µM. The inhibition at 10 µM in assay [2] was found to be 26.7%; in assay [4] it was 94.5%.
Turning to `Cc1ccc(NC(=O)c2ccc(CN3CCN(C)CC3)c(I)c2)cc1Oc1ccc(-c2n[nH]c3ncnc(N)c23)cc1`, the concentration for half-maximal inhibition (IC50) in assay [1] was 0.131 µM; in assay [3] it was 4.51 µM; in assay [5] it was 3.21 µM. The inhibition at 10 µM in assay [2] turned out to be 99.7%; in assay [4] it was 98.9%.
Take `Cc1ccc(NC(=O)c2ccc(CN3CCCC3)cc2)cc1Oc1ccc(-c2n[nH]c3ncnc(N)c23)cc1`: the inhibition at 10 µM in assay [2] was determined as 100%; in assay [4] it was 98.8%. For the same molecule, in assay [3], the IC50 stood at 3.04 µM.
In turn, `Cc1ccc(NC(=O)c2ccc(CN3CCOCC3)c(Cl)c2)cc1Oc1ccc(-c2n[nH]c3ncnc(N)c23)cc1` showed an IC50 in assay [1] of 2.17 µM. The inhibition at 10 µM in assay [2] is 58.3%; in assay [4], 96.5%.
With `Cc1ccc(NC(=O)c2ccc(CN3CCN(C)CC3)c(F)c2)cc1Oc1ccc(-c2n[nH]c3ncnc(N)c23)cc1`, the inhibition at 10 µM in assay [2] was found to be 73.2%; in assay [4], 92.1%.
`Cc1ccc(NC(=O)c2ccc(CN3CCOCC3)c(Br)c2)cc1Oc1ccc(-c2n[nH]c3ncnc(N)c23)cc1`: the IC50 in assay [1] was 2.47 µM; in assay [3], over 10 µM. Moreover, the inhibition at 10 µM in assay [2] turned out to be 35%; in assay [4] it was 81.3%.
As for `CCN1CCN(Cc2ccc(C(=O)Nc3ccc(C)c(Oc4ccc(-c5n[nH]c6ncnc(N)c56)cc4)c3)cc2C(F)(F)F)CC1`, the 50% inhibitory concentration (IC50) in assay [1] is 0.07 µM; in assay [3], 5.48 µM; in assay [5], 3.85 µM. Besides, the figures for the inhibition at 10 µM in assay [2] and in assay [4] were 99.7% and 99.3%, respectively.
With `Cc1ccc(NC(=O)c2ccc(CN3CCOCC3)cc2)cc1Oc1ccc(-c2n[nH]c3ncnc(N)c23)cc1`, the inhibition at 10 µM in assay [2] worked out at 97.2%; in assay [4], 99%. In addition, the half-inhibitory concentration (IC50) stood at 4.89 µM in assay [3] and 3.53 µM in assay [5].
Take `Cc1ccc(NC(=O)c2ccc(CN3CCN(C)CC3)c(Br)c2)cc1Oc1ccc(-c2n[nH]c3ncnc(N)c23)cc1`: the inhibition at 10 µM in assay [2] was 99.5%; in assay [4], 100%. In addition, the IC50 in assay [3] was 6.56 µM.
The molecule `Cc1ccc(C(=O)Nc2ccc(CN3CCN(C)CC3)c(C(F)(F)F)c2)cc1C#Cc1cnc2ccnn2c1` gave a half-maximal inhibitory concentration (IC50) in assay [1] of 0.005 µM.
In the case of `Cc1ccc(NC(=O)c2ccc(CN3CCCCC3)c(C(F)(F)F)c2)cc1Oc1ccc(-c2n[nH]c3ncnc(N)c23)cc1`, the concentration for half-maximal inhibition (IC50) in assay [1] was 0.975 µM; in assay [3], over 10 µM; in assay [5], over 10 µM. Further, the inhibition at 10 µM in assay [2] came to 36.9%; in assay [4], 29.6%.
As for `Cc1ccc(NC(=O)c2ccc(CN3CCOCC3)c(C(F)(F)F)c2)cc1Oc1ccc(-c2n[nH]c3ncnc(N)c23)cc1`, the IC50 in assay [1] is 0.416 µM; in assay [3], over 10 µM. Besides, the inhibition at 10 µM in assay [2] stood at 20.5%; in assay [4], 71.3%.
Regarding `CCN1CCN(Cc2ccc(C(=O)Nc3ccc(C)c(Oc4ccc(-c5n[nH]c6ncnc(N)c56)cc4)c3)cc2)CC1`, the inhibition at 10 µM in assay [2] was found to be 33.6%; in assay [4], 88.7%. Further, the half-maximal inhibitory concentration (IC50) in assay [3] was over 10 µM.
`Cc1ccc(NC(=O)c2cccc(CN3CCN(C)CC3)c2)cc1Oc1ccc(-c2n[nH]c3ncnc(N)c23)cc1`: the concentration for half-maximal inhibition (IC50) in assay [1] turned out to be 1.21 µM; in assay [3] it was 4.47 µM. Also, the inhibition at 10 µM in assay [2] stood at 99.8%; in assay [4], 99.3%.
Taken in the same sequence, the figures for `Cc1ccc(NC(=O)c2ccc(CN3CCOCC3)c(F)c2)cc1Oc1ccc(-c2n[nH]c3ncnc(N)c23)cc1` were 24.4 µM, over 10 µM, 11.1% and 93.1%.
With `Cc1cn(-c2cc(NC(=O)c3ccc(C)c(Nc4nccc(-c5cccnc5)n4)c3)cc(C(F)(F)F)c2)cn1` [NILOTINIB], the inhibition at 10 µM in assay [2] turned out to be 88.1%; in assay [4], 93.6%. In addition, the figures for the IC50 in assay [3] and in assay [5] were 5.75 µM and 7.31 µM, respectively.
The corresponding values for `Cc1ccc(NC(=O)c2ccc(CN3CCC(C)CC3)cc2)cc1Oc1ccc(-c2n[nH]c3ncnc(N)c23)cc1` are 99.9%, 97.4%, 1.37 µM and 2.76 µM.

A word on the IC50: it is the concentration at which inhibition is half-maximal. What is called inhibition is the relative decrease from the control value, in per cent.

For the origin of these results see ChEMBL document CHEMBL4699659, “Discovery of 4-amino-1H-pyrazolo[3,4-d]pyrimidin derivatives as novel discoidin domain receptor 1 (DDR1) inhibitors” (Bioorg Med Chem, 2021).
